Legend:
[1] = system: HUVEC; experiment: In vitro inhibition of primary human umbilical vein endothelial cell (HUVEC) proliferation at 1 uM; assay type: functional; details: values are per cent of control
Outline: (§1)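 bFGF-stimulated HUVEC proliferation; cells incubated with bFGF alone or with increasing compound concentrations. Cell counts remaining normalized: maximal bFGF response = 100%, wells without bFGF (starved) = 0%. Mean ± SEM, n = 11 or n = 5 depending on experiment.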

[2] = target: Estrogen receptor beta (Homo sapiens) (UniProt Q92731); experiment: In vitro displacement of 0.5 nM [3H]E2 from human Estrogen receptor beta at 10 uM
Sequence of Estrogen receptor beta (Homo sapiens) (Q92731 whole entry): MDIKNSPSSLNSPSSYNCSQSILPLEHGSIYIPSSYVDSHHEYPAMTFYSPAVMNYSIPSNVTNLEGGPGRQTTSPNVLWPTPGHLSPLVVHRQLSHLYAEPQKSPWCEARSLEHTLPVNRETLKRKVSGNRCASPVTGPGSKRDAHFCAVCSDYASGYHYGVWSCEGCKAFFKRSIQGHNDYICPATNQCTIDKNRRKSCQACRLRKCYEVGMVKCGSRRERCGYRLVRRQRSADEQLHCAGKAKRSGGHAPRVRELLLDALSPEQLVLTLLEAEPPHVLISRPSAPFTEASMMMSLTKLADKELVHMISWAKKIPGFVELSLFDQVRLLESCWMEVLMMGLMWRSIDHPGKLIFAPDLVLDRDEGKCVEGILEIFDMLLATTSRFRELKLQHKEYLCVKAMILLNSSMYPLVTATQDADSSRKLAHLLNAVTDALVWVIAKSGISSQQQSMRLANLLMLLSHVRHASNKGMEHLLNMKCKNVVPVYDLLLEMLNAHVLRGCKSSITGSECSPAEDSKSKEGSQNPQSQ

[3] = system: HUVEC; experiment: IIn vitro inhibition of primary human umbilical vein endothelial cell (HUVEC) proliferation at 0.1 uM; assay type: functional; details: values are per cent of control; outline: as §1
[4] = system: HUVEC; experiment: In vitro inhibition of primary human umbilical vein endothelial cell (HUVEC) proliferation at 0.01 uM; assay type: functional; details: values are per cent of control; outline: as §1
[5] = system: HUVEC; experiment: In vitro inhibition of primary human umbilical vein endothelial cell (HUVEC) proliferation at 3 uM; assay type: functional; details: values are per cent of control; outline: as §1
[6] = system: HUVEC; experiment: In vitro inhibition of primary human umbilical vein endothelial cell (HUVEC) proliferation at 10 uM; assay type: functional; details: values are per cent of control; outline: as §1

Binding [2]	Compound	growth, % of control at 1 µM [1]	growth, % of control at 0.1 µM [3]	growth, % of control at 0.01 µM [4]	growth, % of control at 3 µM [5]	growth, % of control at 10 µM [6]
90%	COc1cc2c(cc1O)oc(=O)c1cc(C(C)=O)ccc12	85%	100%	90%	60%	10%
100%	COc1ccc2c(c1)oc(=O)c1cc(C(C)=O)ccc12	85%	90%	100%	30%	25%

Compound	Binding [2]	growth, % of control at 1 µM [1]	growth, % of control at 0.1 µM [3]	growth, % of control at 0.01 µM [4]	growth, % of control at 3 µM [5]	growth, % of control at 10 µM [6]
COc1cc2c(cc1O)CC[C@@H]1[C@@H]2CC[C@]2(C)[C@@H](O)CC[C@@H]12 [2-METHOXYESTRADIOL]	25%	60%	100%	100%	25%	–

From ChEMBL document CHEMBL1136750, “Synthesis and evaluation of a novel nonsteroidal-specific endothelial cell proliferation inhibitor” (2003)
